Publication PMC5495021 (Leukemia & lymphoma, 2015)
“Also recorded” adds a separate entry of the source. Like-named read-outs stand apart in the source and are kept apart here.

Columns and labels:
xenograft models = settings: cited from earlier work
Protein binding = format: in vitro ADME, human; settings: no saturation over a clinically relevant concentration range
[1] = system: platelet-derived growth factor receptor (PDGFR); settings: preclinical; cited from earlier work
[2] = system: refractory/relapsed acute leukemias or high-risk myelodysplastic syndromes; experiment: Anti-leukemic efficacy; format: in vivo, human
In short: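 Adults with refractory/relapsed acute leukemia, accelerated/blast-phase CML, or high-risk MDS received IV infusion daily for 5 days per course, starting at 1.2 mg/m2/day with dose escalation. Response was graded by IWG criteria (acute leukemia/MDS) or European LeukemiaNet definitions (CML). Marrow aspirate/biopsy at baseline, course 2 Day 11–14, every 2 courses, and end of study. Descriptive statistics.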

[3] = system: acute and chronic myeloid leukemic cells; settings: inhibition of proliferation and induction of apoptosis; cited from earlier work
[4] = cited from earlier work
Tie2 = settings: preclinical; cited from earlier work
[5] = system: vascular endothelial growth factor receptor type 2 (VEGFR2); settings: preclinical; cited from earlier work
[6] = human, in vivo
[7] = Safety / adverse events and DLT in phase I dose escalation study
CYP2D6 = CYP2D6 (Homo sapiens, UniProt P10635); experiment: Contribution of CYP enzymes to metabolism; format: in vitro ADME
Chain of CYP2D6 (P10635 whole entry): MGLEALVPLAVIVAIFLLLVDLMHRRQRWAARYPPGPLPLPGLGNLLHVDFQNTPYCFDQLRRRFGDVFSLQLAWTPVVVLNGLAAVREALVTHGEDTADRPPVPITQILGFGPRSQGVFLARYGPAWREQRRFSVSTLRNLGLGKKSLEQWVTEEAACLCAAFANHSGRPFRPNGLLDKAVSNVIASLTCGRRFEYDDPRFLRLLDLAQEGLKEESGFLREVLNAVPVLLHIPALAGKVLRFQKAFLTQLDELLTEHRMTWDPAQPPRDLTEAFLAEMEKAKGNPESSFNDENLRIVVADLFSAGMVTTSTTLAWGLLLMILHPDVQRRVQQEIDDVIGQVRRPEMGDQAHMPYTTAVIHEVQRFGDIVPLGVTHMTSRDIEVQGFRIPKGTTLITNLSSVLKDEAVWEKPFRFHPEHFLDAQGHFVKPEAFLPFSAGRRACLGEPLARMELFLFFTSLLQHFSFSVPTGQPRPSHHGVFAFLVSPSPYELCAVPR

[8] = system: leukemic progenitor cells from 29 patients with AML; settings: including poor-prognosis chromosome abnormalities; cited from earlier work
[9] = system: vascular endothelial growth factor receptor type 1 (VEGFR1); settings: preclinical; cited from earlier work
Src kinase family = settings: preclinical; cited from earlier work
BCR-Abl kinase = settings: preclinical; cited from earlier work
[10] = preclinical toxicology studies; cited from earlier work
[11] = system: fibroblast growth factor receptor (FGFR); settings: preclinical; cited from earlier work
[12] = Plasma pharmacokinetics of SAR103168 in phase I patients; format: in vivo, human
human AML leukemic cells = settings: animals implanted with human AML leukemic cells; cited from earlier work
[13] = system: epidermal growth factor receptor (EGFR); settings: preclinical; cited from earlier work
[14] = mice at active doses (16.7 mg/kg IV or 2 × 40 mg/kg PO)

Which “active dose in various tumor models” value (xenograft models; IV, in mice) does the source give for `CC(C)(C)NC(=O)Nc1nc2nc(Nc3ccc4nsnc4c3)ncc2cc1-c1c(Cl)cccc1Cl` [SAR103168, 1-[2-(2,1,3-benzothiadiazol-5-ylamino)-6-(2,6-dicholophenyl)-pyridol[2,3-d]pyrimidin-7-yl]-3′-tert-butylurea] here?
Its value is 16.7 mg/kg.

What about the “putative, partially active dose level” value (xenograft models; based on the preclinical data, human-equivalent of 10 mg/kg in mouse) of the same compound?
Its value is ~ 30 mg/m^2.

And the “putative, partially active dose level” value (xenograft models; in mouse, preclinical data)?
Its value is 10 mg/kg.

And the Human protein binding (Protein binding)?
Its Human protein binding is over 99.3%.

What about the “activity against PDGFR” value [1] of the same compound?
The value was “Nanomolar activity”.

What about the “transient decrease in peripheral blasts” value ([2]; efficacy population) of the same compound?
The value was “One patient”.

What about the clinical benefit ([2]; within the tested dose range) of the same compound?
The clinical benefit was “did not demonstrate a clear clinical benefit”.

What about the “IC50 of anti-leukemic effects” value [3] of the same compound?
Its value is “nanomolar”.

What about the “AUCs achieved in animal models” value [4, 14] of the same compound?
Its value is at least 16000 ng/h/mL.

What about the “Cmax achieved in animal models” value [4, 14] of the same compound?
The value was at least 3600 ng/mL.

What about the “exposures (AUCs) which demonstrated in vivo activity in xenograft models” value ([4]; xenograft models) of the same compound?
Its value is 16000 ng/h/mL.

And the “activity against Tie2” value (Tie2)?
The value was “Nanomolar activity”.

And the “activity against VEGFR2” value [5]?
Its value is “Nanomolar activity”.

And the “maximum tolerated dose (MTD)” value [6]?
The value was “prior to reaching the MTD”.

And the “discontinuation of study treatment due to adverse events” value ([7]; 29 treated patients)?
The value was 10.3%.

What about the “SAE Preferred Term” value ([7]; planned dose level 1.2 mg/m^2, Relationship to Study Drug: No) of the same compound?
Its value is “Multi-organ failure; also recorded: Bacteremia; also recorded: Pneumonia fungal; also recorded: Febrile neutropenia”.

What about the “SAE Preferred Term” value ([7]; planned dose level 1.2 mg/m^2, Relationship to Study Drug: Yes) of the same compound?
The value was “Echocardiogram abnormal”.

What about the “SAE Preferred Term” value ([7]; planned dose level 1.7 mg/m^2, Relationship to Study Drug: No) of the same compound?
Its value is “Deep vein thrombosis; also recorded: Febrile neutropenia; also recorded: Staphylococcal sepsis; also recorded: Disease progression; also recorded: Pulmonary embolism”.

And the “SAE Preferred Term” value ([7]; planned dose level 2.4 mg/m^2, Relationship to Study Drug: No)?
Its value is “Perirectal abscess; also recorded: Febrile neutropenia; also recorded: Anemia; also recorded: Disease progression; also recorded: Septic shock”.

And the “SAE Preferred Term” value ([7]; planned dose level 4.8 mg/m^2, Relationship to Study Drug: No)?
The value was “Bone pain; also recorded: Febrile neutropenia; also recorded: Disease progression”.

And the “SAE Preferred Term” value ([7]; planned dose level 9.6 mg/m^2, Relationship to Study Drug: No)?
Its value is “Pneumonia; also recorded: Bacteremia; also recorded: Asthenia”.

And the “SAE Preferred Term” value ([7]; planned dose level 14.4 mg/m^2, Relationship to Study Drug: No)?
Its value is “Disease progression; also recorded: Sinusitis fungal; also recorded: Sepsis”.

And the “contribution of CYP2D6 to the compound's metabolism” value (CYP2D6)?
The value was ~ 20%.

And the “AML patient samples sensitive to the agent” value [8]?
The value was “over 85%”.

What about the “activity against VEGFR1” value [9] of the same compound?
The value was “Nanomolar activity”.

And the “activity against the Src kinase family” value (Src kinase family)?
The value was “Nanomolar activity”.

And the “activity against the BCR-Abl kinase” value (BCR-Abl kinase)?
Its value is “Nanomolar activity”.

What about the toxicity profile [10] of the same compound?
The toxicity profile was “favorable toxicity profile”.

And the “activity against FGFR” value [11]?
The value was “Nanomolar activity”.

What about the “time by which mean plasma concentrations were below the limit of detection” value ([12]; all dose groups) of the same compound?
The value was at most 24 h.

And the tlast ([12]; generally, over the dose range 1.2 to 14.4 mg/m2)?
Its tlast is at most 7 h.

And the “accumulation in exposures (Cmax or AUClast) upon multiple daily dosings” value ([12]; human, in vivo)?
Its value is “limited accumulation”.

What about the “patient exposure (AUC)” value ([12]; human, in vivo, 14.4 mg/m2) of the same compound?
The value was ~ 1000 ng/h/mL.

And the “patient exposure (Cmax)” value ([12]; human, in vivo, 14.4 mg/m2)?
The value was ~ 500 ng/mL.

And the “effect of administration on tumors” value (human AML leukemic cells)?
The value was “tumor regression”.

What about the “activity against EGFR” value [13] of the same compound?
Its value is “Nanomolar activity”.
